By inhibition in vivo is commonly meant the percentage by which the read-out fell short of the control. What is called inhibition is the relative decrease from the control value, in per cent. Low readings indicate a response near the control, high ones a response far below the control. The ED50 is the dose at which the effect has come halfway, by size or by number of responders.

The source made the active and inactive calls. The calls are words filed in the database; no cut-off is given here.

The values that follow come from ChEMBL document CHEMBL1155856, “Synthesis and anti-inflammatory activity of 2-(2-aroylaroxy)-4,6-dimethoxy pyrimidines” (Bioorg Med Chem Lett, 2008).

In data set [1] the test system is Rattus norvegicus. Briefly: Antiinflammatory activity against carrageenan-induced acute paw edema in albino rat assessed as reduction of edema at 20 mg/kg, po after 3 hrs relative to control. In kind it is functional. Summed up:
(§1)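 Groups of five rats (125–160 g) dosed with test compound; 30 min later 0.2 mL of 1% carrageenan in 0.9% NaCl injected subcutaneously into the plantar aponeurosis of the hind paw. Paw volume read by water plethysmometer at baseline and at 3 h. Mean increase compared with carrageenan-only control group (five rats); % inhibition = (1 − Gt/Gc) × 100.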

In data set [2] the test system is Rattus norvegicus. Briefly: Antiinflammatory activity against carrageenan-induced acute paw edema in albino rat assessed as reduction of edema at 40 mg/kg, po after 3 hrs relative to control. In kind it is functional. Summed up: as §1
In data set [3] the test system is Rattus norvegicus. Briefly: Antiinflammatory activity against carrageenan-induced acute paw edema in albino rat assessed as reduction of edema at 80 mg/kg, po after 3 hrs relative to control. It counts as functional. Summed up:
as §1
A general note: Carrageenan injected into the paw causes an acute inflammation.

Data set [4] deals with Rattus norvegicus. Briefly: Toxicity in albino rat with hyperemia assessed as ulcerogenic activity at 100 mg/kg, po after 5 hrs. Also on record: dose 100 mg/kg, route oral. To be noted: in vivo. It counts as organism-based. Summed up:
(§2)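 Groups of 10 rats (200–230 g) fasted 24 h, then given an oral dose of test compound; controls undosed. Killed 5 h after dosing. Stomach and small intestine examined under microscope for hyperaemia, epithelial shedding, petechiae, frank haemorrhage, and erosion or discrete ulceration with or without perforation; scored as % of animals affected.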

Data set [5] has as its system Rattus norvegicus. Briefly: Toxicity in albino rat with hyperemia assessed as ulcerogenic activity at 200 mg/kg, po after 5 hrs. To be noted: in vivo. The arrangement: dose 200 mg/kg, route oral. It counts as organism-based. The gist of the method:
as §2

In data set [6] the test system is Rattus norvegicus. Briefly: Toxicity in albino rat with hyperemia assessed as ulcerogenic activity at 400 mg/kg, po after 5 hrs. It counts as organism-based. Also on record: dose 400 mg/kg, route oral. As to conditions: in vivo. Summed up: as §2
The subject of data set [7] is Rattus norvegicus. Nature of the data set: Toxicity in albino rat assessed as ulcerogenic activity at 100 mg/kg, po after 5 hrs. In kind it is organism-based. Also on record: dose 100 mg/kg, route oral. As to conditions: in vivo. Summed up:
as §2

The test system of data set [8] is Rattus norvegicus. Nature of the data set: Toxicity in albino rat assessed as ulcerogenic activity at 200 mg/kg, po after 5 hrs. In kind it is organism-based. The arrangement: dose 200 mg/kg, route oral. As to conditions: in vivo. Summed up:
as §2

The test system of data set [9] is Rattus norvegicus. Nature of the data set: Toxicity in albino rat assessed as ulcerogenic activity at 400 mg/kg, po after 5 hrs. It counts as organism-based. The arrangement: dose 400 mg/kg, route oral. As to conditions: in vivo. Summed up: as §2
Data set [10] is filed under the species Oryctolagus cuniculus. Briefly: Inhibition of rabbit distal colon cyclooxygenase at 10 uM. The gist of the method: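 Microsomal fraction from rabbit distal colon mucosa, homogenized and washed in 0.1 M Tris pH 8.0, used fresh. Preincubated with test agent 10 min at 37 °C in Tris-HCl pH 8.0 with 2 mM reduced glutathione, 5 mM L-tryptophan and 1 µM hematin. Then 20 µM arachidonic acid with trace [1-14C]arachidonate added, 5 min at 37 °C. Stopped with cold ether/methanol/0.2 M citric acid. PGE2 separated by RP-HPLC and counted by scintillation; inhibition vs paired controls.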

The target of data set [11] is Phospholipase A2 (Rattus norvegicus) (UniProt P04055). Nature of the data set: Inhibition of rat PLA2 using [14C]oleate labeled autoclaved Escherichia coli at 10 ug. The gist of the method: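 Enzyme amount set for 10–15% hydrolysis over 60 min at 37 °C. Stopped with 2.0 N HCl plus fatty-acid-free BSA, centrifuged at 20,000g for 5 min. Released [14C]oleic acid in the supernatant counted by liquid scintillation.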
Chain of Phospholipase A2 (Rattus norvegicus) (P04055 whole entry): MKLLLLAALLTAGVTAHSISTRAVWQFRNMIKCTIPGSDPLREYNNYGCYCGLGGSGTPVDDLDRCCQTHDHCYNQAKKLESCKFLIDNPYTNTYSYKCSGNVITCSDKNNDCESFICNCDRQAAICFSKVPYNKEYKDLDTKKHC

Data set [12] in a line: Toxicity in po dosed albino mouse. To be noted: in vivo, read-out: ALD50. In kind it is organism-based. The gist of the method:
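Albino mice (25–30 g), in groups of 10, were given test compound at several dose levels. Percent mortality in each group was recorded 24 h after dosing. The approximate 50% lethal dose (ALD50) was calculated by Smith's method.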

For data set [13], the system named is Rattus norvegicus. Nature of the data set: Antiinflammatory activity against carrageenan-induced acute paw edema in po dosed albino rat assessed as reduction of edema. In kind it is functional. Summed up:
as §1

For `CC(=O)Oc1ccccc1C(=O)O` [ASPIRIN], the inhibition in vivo at 20 mg/kg in data set [1] was determined as 29.9%. In addition, the inhibition in vivo at 40 mg/kg in [2] amounted to 38.8%. Further, the inhibition in vivo at 80 mg/kg in data set [3] was determined as 61.4%. In addition, the Activity in data set [4] turned out to be 30%; in data set [5], 60%; in [6] it was 90%; in data set [7], 80%; in data set [8] it was 90%; in data set [9] it was 90%. For the same compound, the values for the inhibition in [10] and in [11] were 99% and 90%, respectively.

In the case of `COc1cc(OC)nc(Oc2ccc(C)cc2C(=O)c2ccc(C)cc2)n1`, the inhibition in vivo at 20 mg/kg in data set [1] is 20.2%. Moreover, the inhibition in vivo at 40 mg/kg in data set [2] was 45.8%. Besides, the inhibition in vivo at 80 mg/kg in [3] was 55.3%. For the same compound, the Activity in data set [4] is reported as 50%; in data set [5] it was 70%; in data set [6] it was 100%; in data set [7], 20%; in data set [8] it was 30%; in data set [9], 40%. Besides, the figures for the inhibition in data set [10] and in data set [11] were 87% and 10%, respectively. The LD50 in data set [12] was over 1000 mg/kg. Also, in [13], the ED50 amounted to 60.2 mg/kg.

Consider `COc1cc(OC)nc(Oc2ccc(C)cc2C(=O)c2ccc(Cl)cc2)n1`, for which, in data set [1], the inhibition in vivo at 20 mg/kg amounted to 11.5%. Further, the inhibition in vivo at 40 mg/kg in [2] worked out at 21.5%. Besides, the inhibition in vivo at 80 mg/kg in data set [3] worked out at 45.5%. The Activity in [4] was found to be 20%; in [5], 40%; in data set [6], 60%; in [7], 40%; in data set [8], 50%; in [9], 80%. The outcome in data set [10] was inactive. Further, the inhibition in data set [11] is 80%. The LD50 in [12] is over 1000 mg/kg. Besides, the ED50 in data set [13] is 77.5 mg/kg.

Consider `COc1cc(OC)nc(Oc2ccc(F)cc2C(=O)c2ccc(Cl)cc2)n1`, for which the inhibition in vivo at 20 mg/kg in [1] is 29.9%. Also, the inhibition in vivo at 40 mg/kg in data set [2] was found to be 48.6%. The inhibition in vivo at 80 mg/kg in [3] amounted to 88.6%. The Activity in data set [4] was 30%; in [5] it was 60%; in data set [6] it was 90%; in data set [7], 10%; in data set [8], 20%; in data set [9], 12%. Besides, the outcome in [10] was inactive. The compound also registered an inhibition in [11] of 60%. The LD50 in data set [12] was over 1000 mg/kg. For the same compound, the median effective dose (ED50) in [13] was 51.2 mg/kg.

In the case of `COc1cc(OC)nc(Oc2ccc(Cl)cc2C(=O)c2ccc(Cl)cc2)n1`, in data set [1], the inhibition in vivo at 20 mg/kg was 13.4%. Besides, the inhibition in vivo at 40 mg/kg in data set [2] turned out to be 29.5%. For the same compound, the inhibition in vivo at 80 mg/kg in data set [3] was 58.7%. In addition, the Activity in [4] is 40%; in [5], 60%; in data set [6], 100%; in data set [7], 10%; in data set [8], 20%; in data set [9], 40%. The inhibition in data set [10] was 20%; in [11] it was 40%. Moreover, the LD50 in data set [12] is over 1000 mg/kg. The ED50 in data set [13] turned out to be 78.3 mg/kg.

Consider `COc1cc(OC)nc(Oc2ccc(F)cc2C(=O)c2ccc(C)cc2)n1`, for which the inhibition in vivo at 20 mg/kg in data set [1] was 19.4%. For the same compound, the inhibition in vivo at 40 mg/kg in data set [2] was 29.1%. The inhibition in vivo at 80 mg/kg in data set [3] worked out at 58.2%. The Activity is 70% in [4]; 90% in data set [5]; 100% in [6]; 10% in data set [7]; 20% in [8]; 40% in [9]. For the same compound, the values for the inhibition in data set [10] and in data set [11] were 40% and 20%, respectively. The LD50 in data set [12] was over 1000 mg/kg. In data set [13], the ED50 turned out to be 62.5 mg/kg.

`CCCCC1C(=O)N(c2ccccc2)N(c2ccccc2)C1=O` [PHENYLBUTAZONE]: the inhibition in vivo at 20 mg/kg in data set [1] was 29.6%. Besides, the inhibition in vivo at 40 mg/kg in data set [2] came to 34.1%. In data set [3], the inhibition in vivo at 80 mg/kg came to 51.9%. Further, the Activity amounted to 30% in [4]; 60% in [5]; 90% in data set [6]; 30% in data set [7]; 60% in data set [8]; 90% in data set [9]. Moreover, the inhibition in data set [10] worked out at 89%; in [11] it was 85%.

For `COc1cc(OC)nc(Oc2ccc(Br)cc2C(=O)c2ccc(Cl)cc2)n1`, the inhibition in vivo at 20 mg/kg in data set [1] stood at 13.7%. Besides, the inhibition in vivo at 40 mg/kg in data set [2] stood at 33.2%. The inhibition in vivo at 80 mg/kg in data set [3] turned out to be 57.7%. For the same compound, the Activity in data set [4] is 50%; in data set [5], 70%; in data set [6] it was 90%; in data set [7] it was 5%; in data set [8], 10%; in [9], 15%. Besides, the inhibition in data set [10] amounted to 70%; in data set [11], 30%. Also, the LD50 in data set [12] is over 1000 mg/kg. Besides, in data set [13], the ED50 is 77.2 mg/kg.
